Experimental data from ChEMBL document CHEMBL3108700, “Designing anti-inflammatory drugs from parasitic worms: a synthetic small molecule analogue of the Acanthocheilonema viteae product ES-62 prevents development of collagen-induced arthritis” (J Med Chem, 2013).
Calls of active or inactive are those of the source. Unless noted, no cut-off for these calls is given here.

Legend:
TLR2/TLR6 (Mus musculus) = TLR2/TLR6 (Mus musculus) (UniProt Q9QUN7+Q9EPW9); test: Inhibition of TLR2/6 in BALB/c mouse BMDM assessed as downregulation of BLP-stimulated IL-12p40 level at 5 ug/ml preincubated for 18 hrs followed by BLP challenge measured after 24 hrs by ELISA relative to control; format: protein-complex assay
Procedure, shortened: (§1)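 BALB/c male bone marrow macrophages were differentiated 7 days with L929 supernatant (≥99% CD11b+/F4/80+). Cells were plated at 2 × 10^5/well in triplicate, rested overnight, and given compounds at 5 μg/mL for 18 h. They were then stimulated with 100 ng/mL S. minnesota LPS, 10 ng/mL Pam3CSK4 (BLP) or 0.01 μM CpG for 24 h. Supernatant IL-12p40 and IL-6 were measured by ELISA (sensitivity 16 pg/mL).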

Mus musculus [1] = organism: Mus musculus; test: Inhibition of TLR4/IL-1R in BALB/c mouse BMDM assessed as downregulation of LPS-stimulated MyD88 protein expression at 1 ug/mL after 20 hrs by Western blotting analysis relative to control
Procedure, shortened: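 Bone marrow macrophages were treated 20 h with medium, compound (1 or 5 μg/mL) or LPS (100 ng/mL) and lysed in modified RIPA buffer. Protein (30 μg) was separated on Bis-Tris gels, and MyD88 and GAPDH were detected by Western blot with ECL. Densitometric MyD88:GAPDH ratio was normalized to the RPMI value, from six analyses.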

Mus musculus [2] = test: (§2) Antiinflammatory activity in DBA/1 mouse collagen-induced arthritis model assessed as reduction in number of PMA/ionomycin-stimulated CD4+ T cells expressing IL-17 at 50 ug/kg, sc administered 2 days prior to collagen challenge continued till day 21 post collagen challenge by flow cytometric analysis relative to control; format: functional, organism-based; settings: T-cell
Procedure, shortened: (§3)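 CIA mice given test agent (1 μg/dose) or PBS subcutaneously on days −2, 0 and 21. Draining lymph node cells (10^6/mL) in complete RPMI were stimulated ± 50 ng/mL PMA plus 500 ng/mL ionomycin, with 10 μg/mL brefeldin A for 5 h at 37 °C. Cells were surface-stained for CD4, CD8 and γδ, fixed and permeabilized, then stained for intracellular IFNγ and IL-17A. Gating used isotype controls. Cell numbers per individual mouse; naive n = 7, treated groups n = 13.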

Mus musculus [3] = test: Antiinflammatory activity in DBA/1 mouse collagen-induced arthritis model assessed as reduction in number of CD8+ T cells at 50 ug/kg, sc administered 2 days prior to collagen challenge continued till day 21 post collagen challenge; format: functional, organism-based; settings: T-cell
Procedure, shortened: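 Dosing was 1 μg/dose or PBS given subcutaneously on days −2, 0 and 21 of CIA. Total, CD4+, CD8+ and γδ T cell numbers in draining lymph nodes were counted by flow cytometry for each mouse. Naive mice not exposed to collagen served as a further control (naive n = 7; PBS and treated n = 13).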

[4] = biological target: T1, Toll-like receptor 4 (Mus musculus) (UniProt Q9QUK6); test: Inhibition of TLR4-mediated NFkappaB p65 activation in LPS-stimulated BALB/c mouse BMDM at 5 ug/ml preincubated for 18 hrs followed by LPS challenge measured after 1 hr by TransAM ELISA
T1 sequence (whole entry): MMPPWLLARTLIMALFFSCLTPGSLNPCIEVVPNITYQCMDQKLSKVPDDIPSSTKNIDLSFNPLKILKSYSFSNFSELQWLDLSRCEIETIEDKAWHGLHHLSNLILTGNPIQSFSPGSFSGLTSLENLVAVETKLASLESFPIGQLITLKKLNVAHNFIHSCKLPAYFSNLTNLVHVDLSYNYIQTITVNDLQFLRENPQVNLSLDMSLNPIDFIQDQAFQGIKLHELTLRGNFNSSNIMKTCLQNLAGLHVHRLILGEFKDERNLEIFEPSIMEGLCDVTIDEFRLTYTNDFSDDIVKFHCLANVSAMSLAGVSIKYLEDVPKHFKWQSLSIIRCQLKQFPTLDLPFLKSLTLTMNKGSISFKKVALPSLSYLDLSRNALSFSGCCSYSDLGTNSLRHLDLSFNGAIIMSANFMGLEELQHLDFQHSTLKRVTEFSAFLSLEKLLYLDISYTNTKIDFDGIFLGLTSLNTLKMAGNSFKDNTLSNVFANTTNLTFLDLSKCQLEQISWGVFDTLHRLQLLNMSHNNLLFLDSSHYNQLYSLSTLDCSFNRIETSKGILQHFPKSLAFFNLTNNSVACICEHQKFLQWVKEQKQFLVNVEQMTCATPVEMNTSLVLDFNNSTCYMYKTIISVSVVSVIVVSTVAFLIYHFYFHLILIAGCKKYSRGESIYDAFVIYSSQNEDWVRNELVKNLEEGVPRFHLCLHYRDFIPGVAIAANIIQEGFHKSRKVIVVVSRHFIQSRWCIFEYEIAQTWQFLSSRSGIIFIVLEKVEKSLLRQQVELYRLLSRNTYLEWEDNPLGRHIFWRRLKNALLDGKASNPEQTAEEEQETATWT
Procedure, shortened: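 Bone marrow macrophages (4 × 10^6/well) had their medium changed after 24 h, were pretreated with compounds at 5 μg/mL for 18 h, then stimulated for 1 h with 100 ng/mL LPS, 10 ng/mL BLP or 1 μM CpG. Activated NFκB p65 in nuclear extracts was measured by TransAM ELISA in duplicate.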

Mus musculus [5] = test: as §2, with “total DLN” for “CD4+ T”, “IFNgamma” for “IL-17”; format: functional, organism-based; procedure, shortened: as §3
Mus musculus [6] = test: Antiinflammatory activity in DBA/1 mouse collagen-induced arthritis model assessed as reduction of disease scores at 50 ug/kg, sc administered 2 days prior to collagen challenge continued till day 21 post collagen challenge; format: functional, organism-based
Procedure, shortened: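 Collagen-induced arthritis mice were dosed subcutaneously (1 μg/dose) or given PBS on days −2, 0 and 21. Arthritis was scored clinically and hind paw width measured. Incidence was the % of mice with severity score ≥2 (cumulative) or ≥4 (high score). Results are mean ± SEM. Scores n = 13 per group, pooled from two experiments; paw width n = 7, from a single experiment.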

Mus musculus [7] = test: as §2, with “total DLN” for “CD4+ T”; format: functional, organism-based; procedure, shortened: as §3
[8] = biological target: T1, Toll-like receptor 4 (Mus musculus); test: Inhibition of TLR4 in BALB/c mouse BMDM assessed as downregulation of LPS-stimulated IL-12p40 level at 5 ug/ml preincubated for 18 hrs followed by LPS challenge measured after 24 hrs by ELISA relative to control; procedure, shortened: as §1
[9] = Cytotoxicity against BLP-stimulated BALB/c mouse BMDM assessed as loss of cell viability at 5 ug/mL preincubated for 18 hrs followed by BLP challenge measured after 24 hrs by 7-AAD staining-based flow cytometric analysis
Procedure, shortened: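 BALB/c bone marrow macrophages (2 × 10^5/well) were rested 24 h in complete RPMI, then given 5 μg/mL compound for 18 h. Cells were stained with 7-AAD for 10 min on ice and the dead fraction read by flow cytometry. One experiment is representative of two.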

[10] = biological target: T1, Toll-like receptor 4 (Mus musculus); test: Inhibition of TLR4 in BALB/c mouse BMDM assessed as reduction of LPS-stimulated IL-6 production at 0.2 ug/ml preincubated for 18 hrs followed by LPS challenge measured after 24 hrs by ELISA

## CN(C)CCS(=O)(=O)Cc1ccc(Br)cc1
TLR2/TLR6 (Mus musculus)
  inhibition: Active
Mus musculus [1]
  fold change (FC): 1.09
Mus musculus [2]
  Activity: Active
Mus musculus [3]
  Activity: Active
[4]
  inhibition: Active
Mus musculus [5]
  Activity: Active
Mus musculus [6]
  Activity: Active
Mus musculus [7]
  Activity: Active
[8]
  inhibition: Active
[9]
  Activity: Non-toxic
[10]
  inhibition: inactive
